How the values were obtained:
Macrophage [1] = test: Inhibition of LPS-induced NO production in ddY mouse macrophages at 30 uM after 20 hrs by Griess reagent assay relative to control; format: functional
Outline: (§1)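 Thioglycolate-elicited peritoneal macrophages from male ddY mice were precultured 1 h; nonadherent cells were washed off. Adherent cells (5 × 10⁵/well, RPMI 1640 with 5% FCS) were exposed 20 h to 10 μg/mL LPS with compound (1–100 μM, 0.5% DMSO final). Nitrite in the medium was measured with Griess reagent. Inhibition = (A−B)/(A−C) × 100 against LPS-only and unstimulated wells; IC50 was read graphically, N = 4, means ± SEM.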

Macrophage [2] = test: Inhibition of LPS-induced NO production in ddY mouse macrophages at 3 uM after 20 hrs by Griess reagent assay relative to control; format: functional; outline: as §1
Macrophage [3] = test: Inhibition of LPS-induced NO production in ddY mouse macrophages at 100 uM after 20 hrs by Griess reagent assay relative to control; format: functional; outline: as §1
Macrophage [4] = test: Inhibition of LPS-induced NO production in ddY mouse macrophages at 10 uM after 20 hrs by Griess reagent assay relative to control; format: functional; outline: as §1
Macrophage [5] = test: Inhibition of LPS-induced NO production in ddY mouse macrophages at 1 uM after 20 hrs by Griess reagent assay relative to control; format: functional; outline: as §1
Macrophage [6] = test: Inhibition of LPS-induced NO production in ddY mouse macrophages after 20 hrs by Griess reagent assay; format: functional, cell-based; outline: as §1

## O[C@@H]1C=C[C@]23CCN(Cc4cc5c(cc42)OCO5)[C@H]3C1 [VITTATINE]
Macrophage [1]
  inhibition at 30 µM: 13.1%
Macrophage [2]
  inhibition at 3 µM: -12.5%
Macrophage [3]
  inhibition at 100 µM: 42.4%
Macrophage [4]
  inhibition at 10 µM: 7.1%
Macrophage [5]
  inhibition at 1 µM: -0.2%

## CC(=O)O[C@H]1C=C[C@]23c4cc5c(cc4CN(C[C@@H]2O)[C@H]3C1)OCO5 [YEMENINE A]
Macrophage [1]
  inhibition at 30 µM: 93%
Macrophage [2]
  inhibition at 3 µM: 38.1%
Macrophage [3]
  inhibition at 100 µM: 98.5%
Macrophage [6]
  IC50: 4.9 µM
Macrophage [4]
  inhibition at 10 µM: 69%
Macrophage [5]
  inhibition at 1 µM: 10.4%

## O[C@H]1C=C[C@]23c4cc5c(cc4CN(C[C@@H]2O)[C@H]3C1)OCO5
Macrophage [1]
  inhibition at 30 µM: 55.6%
Macrophage [2]
  inhibition at 3 µM: 7.4%
Macrophage [3]
  inhibition at 100 µM: 82%
Macrophage [6]
  IC50: 24 µM
Macrophage [4]
  inhibition at 10 µM: 28.6%
Macrophage [5]
  inhibition at 1 µM: 3.1%

## c1ccc2c(c1)ncc1cc3c(cc12)OCO3 [TRISPHAERIDINE]
Macrophage [1]
  inhibition at 30 µM: -7%
Macrophage [2]
  inhibition at 3 µM: -6.9%
Macrophage [3]
  inhibition at 100 µM: 0.3%
Macrophage [4]
  inhibition at 10 µM: -3.4%
Macrophage [5]
  inhibition at 1 µM: -7.1%

## CO[C@H]1C=C[C@]23c4cc5c(cc4C(O)N(C[C@H]2O)[C@H]3C1)OCO5 (mixture of isomers)
Macrophage [1]
  inhibition at 30 µM: 30.3%
Macrophage [2]
  inhibition at 3 µM: -23.1%
Macrophage [3]
  inhibition at 100 µM: 69.5%
Macrophage [6]
  IC50: 5.4 µM
Macrophage [4]
  inhibition at 10 µM: 6.3%
Macrophage [5]
  inhibition at 1 µM: -11.2%

## CO[C@H]1[C@@H](OC)C[C@H](C)[C@@H](OC)C2=CC(=O)C=C(NC(=O)/C(C)=C/C=C/[C@H](OC)[C@@H](OC(N)=O)/C(C)=C/[C@@H]1C)C2=O [HERBIMYCIN]
Macrophage [2]
  inhibition at 3 µM: 77%
Macrophage [6]
  IC50: 0.094 µM
Macrophage [5]
  inhibition at 1 µM: 48%

## O[C@H]1[C@H]2c3cc4c(cc3CN3CCC(=C[C@@H]1O)[C@H]23)OCO4 [LYCORINE]
Macrophage [1]
  inhibition at 30 µM: 54.4%
Macrophage [2]
  inhibition at 3 µM: 2.8%
Macrophage [3]
  inhibition at 100 µM: 91.4%
Macrophage [6]
  IC50: 2.5 µM
Macrophage [4]
  inhibition at 10 µM: 20.6%
Macrophage [5]
  inhibition at 1 µM: 0%

## N=C(N)NCCSSCCNC(=N)N [GUANIDINOETHYLDISULFIDE]
Macrophage [1]
  inhibition at 30 µM: 89.7%
Macrophage [2]
  inhibition at 3 µM: 24.4%
Macrophage [3]
  inhibition at 100 µM: 97.9%
Macrophage [6]
  IC50: 7.4 µM
Macrophage [4]
  inhibition at 10 µM: 57.9%
Macrophage [5]
  inhibition at 1 µM: 6.2%

## OC1c2cc3c(cc2[C@]24C=C[C@@H](O)C[C@@H]2N1C[C@H]4O)OCO3 (mixture of isomers) [YEMENINE C]
Macrophage [1]
  inhibition at 30 µM: 18.3%
Macrophage [2]
  inhibition at 3 µM: 1.6%
Macrophage [3]
  inhibition at 100 µM: 31.3%
Macrophage [4]
  inhibition at 10 µM: 0.5%
Macrophage [5]
  inhibition at 1 µM: 9.7%

## O=C(/C=C/c1ccc(O)c(O)c1)OCCc1ccccc1 [CAFFEIC ACID PHENETHYL ESTER]
Macrophage [1]
  inhibition at 30 µM: 93.7%
Macrophage [2]
  inhibition at 3 µM: 1.4%
Macrophage [3]
  inhibition at 100 µM: 99.6%
Macrophage [6]
  IC50: 15 µM
Macrophage [4]
  inhibition at 10 µM: 68.2%
Macrophage [5]
  inhibition at 1 µM: 3.8%

## CO[C@H]1C=C[C@@]23c4cc5c(cc4CN(C[C@@H]2O)[C@H]3C1)OCO5
Macrophage [1]
  inhibition at 30 µM: 65.2%
Macrophage [2]
  inhibition at 3 µM: 7.8%
Macrophage [3]
  inhibition at 100 µM: 86.1%
Macrophage [6]
  IC50: 1.8 µM
Macrophage [4]
  inhibition at 10 µM: 30.2%
Macrophage [5]
  inhibition at 1 µM: 8.1%

## CNC(=N)NCCC[C@H](N)C(=O)O [TILARGININE]
Macrophage [1]
  inhibition at 30 µM: 34.1%
Macrophage [2]
  inhibition at 3 µM: 10.3%
Macrophage [3]
  inhibition at 100 µM: 63.1%
Macrophage [6]
  IC50: 57 µM
Macrophage [4]
  inhibition at 10 µM: 15%
Macrophage [5]
  inhibition at 1 µM: 5.9%

— ChEMBL document CHEMBL1151246, “New crinine-type alkaloids with inhibitory effect on induction of inducible nitric oxide synthase from Crinum yemense” (J Nat Prod, 2004)
